PLCb3 inh = human PLC-beta3 inhibitors, primary screen, biochemical, fluorescence; 1-phosphatidylinositol 4,5-bisphosphate phosphodiesterase beta-3 (Homo sapiens), Q01970; Purified PLC-beta3, fluorogenic substrate; inhibition, % at 12.2 µM; hit rate 0.18% among 370,000; in the data active = inhibition above about 11%;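 also: 0% = median of compound wells on plate and 100% = full blocker control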
ADAM17 inh = ADAM17 inhibitors, primary screen, biochemical, QFRET | recombinant ADAM17, EDANS/DABCYL FRET peptide cleavage | inhibition, % at 6.95 µM | hit rate 0.83% among 370,000 | AID 720648, 2013;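 active = inhibition above the mean of compounds lying between control limits plus 3 SD, set per campaign, cut at about 8.5% in these data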;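 also: 0% = DMSO-only wells as the low control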
Target sequence (P78536 215-824 limits assumed): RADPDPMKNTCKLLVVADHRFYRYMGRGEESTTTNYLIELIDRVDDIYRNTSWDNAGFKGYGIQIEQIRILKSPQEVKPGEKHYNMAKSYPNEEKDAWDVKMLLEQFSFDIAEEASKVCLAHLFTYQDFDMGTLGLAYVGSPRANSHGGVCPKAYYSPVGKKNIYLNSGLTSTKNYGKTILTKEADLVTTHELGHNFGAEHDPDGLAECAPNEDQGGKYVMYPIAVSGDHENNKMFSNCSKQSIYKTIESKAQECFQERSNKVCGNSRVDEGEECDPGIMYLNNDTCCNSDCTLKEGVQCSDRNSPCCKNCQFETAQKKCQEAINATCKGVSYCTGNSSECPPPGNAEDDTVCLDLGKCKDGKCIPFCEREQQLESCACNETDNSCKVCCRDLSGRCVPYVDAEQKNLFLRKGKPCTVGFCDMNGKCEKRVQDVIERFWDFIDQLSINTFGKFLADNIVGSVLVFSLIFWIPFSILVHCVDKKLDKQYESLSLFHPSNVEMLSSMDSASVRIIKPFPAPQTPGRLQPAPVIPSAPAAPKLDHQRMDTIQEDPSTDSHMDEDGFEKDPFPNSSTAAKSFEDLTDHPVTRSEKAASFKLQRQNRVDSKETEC
PLCg1 inh = PLC-gamma1 enzyme inhibitors, primary screen, biochemical, fluorescence, purified enzyme; 1-phosphatidylinositol 4,5-bisphosphate phosphodiesterase gamma-1 (Homo sapiens), P19174; fluorogenic substrate; inhibition, % at 12.2 µM; hit rate 0.84% among 370,000; in the data active = inhibition above about 9.5%
ADAM10 inh = human ADAM10 inhibitors, primary screen, biochemical, QFRET, HTS; AID 720582, 2013; hit rate 0.62% among 370,000; inhibition, % at 7 µM; recombinant ADAM10, EDANS/DABCYL FRET peptide cleavage, 3 h; Disintegrin and metalloproteinase domain-containing protein 10 (Homo sapiens), O14672;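 active = inhibition above a per-campaign cutoff equal to the mean of compounds falling between control-based bounds plus 3 SD, cut at about 20% in these data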;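 also: 0% = DMSO wells while the 100% control is not disclosed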
Tb MetRS inh = T. brucei MetRS inhibitors, primary screen, biochemical, luminescence; inhibition, % at 11.9 µM; purified T. brucei MetRS, ATP depletion, Kinase-Glo luminescence; hit rate 0.4% among 360,000;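 active = inhibition above a per-plate cutoff of the control wells' mean inhibition plus 3 SD, cut at about 5.5% in these data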;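 also: 0% = DMSO wells median and 100% = median of wells with control inhibitor compound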
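Assay system: T. brucei methionyl-tRNA synthetase, purified | Medium: HEPES buffer with MgCl2, KCl, DTT, spermine, BSA, pyrophosphatase | Compound: 11.9 µM single point | Incubation: 15 min enzyme-compound preincubation, 2 h reaction, 10 min detection, 25 °C | Measured by: Kinase-Glo luciferase luminescence reporting remaining unconsumed ATP | Measure: % inhibition normalized to control-well medians | Replication: Singlicate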
TbMetRS confirm = T. brucei MetRS inhibitors, confirmation, biochemical, luminescence; shares compounds with Tb MetRS inh; T. brucei MetRS enzyme, luminescence (ATP depletion); inhibition, % at 11.9 µM; hit rate 93% among 1,400; AID 624412, 2012; in the data active = inhibition above about 7%
Jurkat cytotox = Jurkat T cell cytotoxicity, cytotoxicity control for T. brucei MetRS inhibitor project, luminescence, high throughput; AID 624413, 2012; shares compounds with Tb MetRS inh; inhibition, % at 8.3 µM; Jurkat cells viability, ATP luminescence; hit rate 12% among 1,400; in the data active = inhibition above about 15%;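 also: 0% = vehicle and 100% = reference inhibitor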
TbMetRS FP orth = T. brucei MetRS inhibitors, orthogonal assay for T. brucei MetRS inhibitor project, biochemical, fluorescence polarization; shares compounds with Tb MetRS inh; purified T. brucei MetRS; inhibition, % at 11.9 µM; hit rate 44% among 1,400; AID 651607, 2012; in the data active = inhibition above about 17%;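 also: 0% = vehicle wells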
* = called active by the depositor; . = no result shown. The list is not random: actives were taken first. Their share in the collection is about 2.3%.

SMILES	PLCb3 inh	ADAM17 inh	PLCg1 inh	ADAM10 inh	Tb MetRS inh	TbMetRS confirm	Jurkat cytotox	TbMetRS FP orth
O=C(Nc1ccc(Cl)cn1)c1ccc(COc2ccccc2Br)o1	-7	2	-2	5	0	.	.	.
Nc1n[nH]c(N)c1N=Nc1ccc(Cl)cc1Cl	2	5	4	11	9.7*	22*	19*	36*
CC(C)N1Cc2nnn(Cc3ccc(F)cc3)c2-c2cc(F)ccc2S1(=O)=O	1	-3	2	-2	.	.	.	.
O=[N+]([O-])c1ccc(N2CCN(c3ccccc3O)CC2)c(Cl)c1	3	6	2	16	7.0*	12*	18*	1
O=C(NCc1cc(Cl)cc(Cl)c1)c1csc([C@@H]2C[C@H](O)[C@@H](CO)O2)n1	-3	4	-2	-10	22*	60*	-2	35*
COc1cccc(NC(=O)CSc2nnc3c(n2)[nH]c2ccc(C)cc23)c1	-5	0	5	9	80*	96*	4	93*
C=CCNC(=O)c1ccsc1N	-22	-19	-16	-44	-1	.	.	.
Cc1ccc(NC(=O)CN(C)C(=O)COC(=O)c2ccc(Cl)cc2O)cc1	-6	-7	-5	-7	6.8*	64*	2	39*
O=C(O)c1cccc(-n2c(O)c(C=C3N=c4ccccc4=N3)sc2=S)c1	-140	-23	-100	-58	18*	41*	-3	14
O=C(C(=O)N1CC=C(c2ccccc2)CC1)c1c[nH]c2ccccc12	-3	7	-2	10	7.4*	17*	-1	10
CCCC(C(=O)O)n1c(O)c(C=C2N=c3ccccc3=N2)sc1=S (configuration not stated)	-139	-38	-104	-139	5.8*	33*	-6	10
O=C(Nc1ccc(Cl)c(Cl)c1)Nc1cc(S(=O)(=O)N2CCOCC2)ccc1N1CCCC1	-54	8	-5	18	8.0*	16*	7	5
O=C(NC1CCCCC1)N1CCCC(c2nc3ccccc3[nH]2)C1 (configuration not stated)	-2	-5	-1	1	9.2*	16*	-2	9
COc1ccccc1NC(=O)c1ccc(S(=O)(=O)N(C)c2ccccc2)cc1	-5	2	-3	1	0	.	.	.
C[C@@H]1CN([C@@H](C)CO)C(=O)CCCn2nncc2CO[C@H]1CN(C)S(=O)(=O)c1ccc(-n2cccn2)cc1	4	0	2	-4	0	.	.	.
O=C(CNc1cc(S(=O)(=O)N2CCOCC2)ccc1N1CCCC1)Nc1ccc(Cl)cc1	-14	-3	-6	-8	48*	65*	3	35*
CN(C)S(=O)(=O)c1cc(NC(=O)COC(=O)CCc2ccccc2)ccc1Cl	-12	-2	0	2	1	.	.	.
CC[C@H](C)Cc1cn([C@@H](CCCCNC(=O)OC(C)(C)C)C(=O)NCCCCCCCCCCC(=O)N2CCN(C(=O)OC(C)(C)C)CC2)nn1	4	3	3	2	0	.	.	.
COC(=O)C1=C(N)Oc2cc(C)n(CCCn3ccnc3)c(=O)c2C1c1cccc(Cl)c1 (configuration not stated)	7	3	3	-10	19*	3	1	4
COc1ccc(C(=O)Nc2ccc(S(=O)(=O)N3CCCC3)cc2)cc1	0	2	-1	-8	0	.	.	.
CCCCc1c(-c2ccccc2OC)ncn1Cc1ccc(Cl)cc1	1	3	-1	12	-1	.	.	.
COc1ccc(CCNC(=O)c2ccc(-c3ccc([N+](=O)[O-])cc3Cl)o2)cc1OC	0	-4	1	0	5.7*	8.7*	32*	19*

Assay outcomes (PubChem BioAssay)
